Source: ChEMBL document CHEMBL5653630, “Activation of the p53-MDM4 regulatory axis defines the anti-tumour response to PRMT5 inhibition through its role in regulating cellular splicing” (Sci Rep, 2018)
The source made the active and inactive calls. The calls are words filed in the database; no cut-off is given here.

Tests used:
Z-138 [1] = assay: Induction of cell cycle arrest in human Z138 cells assessed as increase in 2n cell population measured upto 5000 nM measured for 3 days by propidium iodide staining based flow cytometric analysis; format: functional; settings: time 3.0 day
MCF7 = assay: Induction of cell cycle arrest in human MCF7 cells assessed as increase in 2n cell population measured upto 5000 nM measured for 2 to 7 days by propidium iodide staining based flow cytometric analysis; format: functional; settings: time 2-7 day
JVM-2 = assay: Induction of cell cycle arrest in human JVM-2 cells assessed as increase in 2n cell population measured upto 5000 nM measured for 3 days by propidium iodide staining based flow cytometric analysis; format: functional; settings: time 3.0 day
Rec1 = assay: Induction of cell cycle arrest in human REC1 cells assessed as increase in 2n cell population measured upto 5000 nM measured for 3 days by propidium iodide staining based flow cytometric analysis; format: functional; settings: time 3.0 day
Z-138 [2] = assay: Antitumor activity against human Z138 cells xenografted in mouse at 25 to 50 mg/kg, po BID measured at 14 to 21 days; format: functional, organism-based; settings: dose lower […], dose upper 50.0 mg/kg, time 14-21 day
Hs746T = assay: Antiproliferative activity against human Hs746T cells assessed as cell growth inhibition incubated for 10 days; format: functional; settings: 240 h, time 10 day
Procedure, shortened: (§1)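 Eurofins panel, 384-well. Cells kept in RPMI-1640 with 10% FBS, 2 mM L-alanyl-L-glutamine and 1 mM Na pyruvate, or in a special medium, at 37°C under 5% CO2. Compound added 24 h after seeding as 10 concentrations in 3.16-fold steps, 0.1% DMSO final. Medium replaced and compound re-dosed at 168 h. After 240 h, cells fixed and nuclei stained for imaging. gIC50 = growth midway between untreated cells and time-zero count.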

NCI-H520 = assay: Antiproliferative activity against human NCI-H520 cells assessed as cell growth inhibition incubated for 10 days; format: functional; settings: NCI-H520, 240 h, time 10 day
ARH-77 = assay: Antiproliferative activity against human ARH-77 cells assessed as cell growth inhibition incubated for 10 days; format: functional; settings: ARH-77, 240 h, time 10 day
Procedure, shortened: (§2)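 Cells kept in RPMI-1640 with 10% FBS, 2 mM L-alanyl-L-glutamine and 1 mM Na pyruvate (or a special medium) at 37°C, 5% CO2. Compound added 24 h after seeding, 10 concentrations in 3.16-fold dilution, 0.1% DMSO final. Medium replaced and cells re-dosed at 168 h; 240 h incubation. Nuclei fixed, dye-stained and imaged. gIC50 = growth midway between untreated and time-zero cell counts, from a 4-parameter fit.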

639-V = assay: Antiproliferative activity against human 639-V cells assessed as cell growth inhibition incubated for 10 days; format: functional; settings: 240 h, time 10 day; procedure, shortened: as §2
K562 = assay: Antiproliferative activity against human K562 cells assessed as cell growth inhibition incubated for 10 days; format: functional; settings: K562, 240 h, time 10 day
Procedure, shortened: (§3)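 Eurofins-panel 10-day assay in 384-well plates. Cells grown in RPMI-1640 with 10% FBS, 2 mM L-alanyl-L-glutamine and 1mM Na pyruvate, or a special medium, at 37°C in 5% CO₂. Compound added 24 h after seeding, 10-point 3.16-fold series in 0.1% DMSO. Medium replaced and compound re-dosed at 168 h. Nuclei fixed and stained after 240 h, then imaged to give a relative cell count. gIC50 is the concentration giving growth midway between untreated and time-zero counts, from a 4-parameter fit.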

DU-145 = assay: Antiproliferative activity against human DU-145 cells assessed as cell growth inhibition incubated for 10 days; format: functional; settings: DU-145, 240 h, time 10 day
Procedure, shortened: (§4)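 Outsourced panel run in 384-well plates. Cells were grown in RPMI-1640/10% FBS or a special medium at 37°C, 5% CO2. Compound was added 24 h after seeding as a 10-point, 3.16-fold series in 0.1% DMSO. Medium was refreshed and cells re-dosed at 168 h, with a time-zero plate kept. At 240 h cells were fixed, nuclei stained and imaged. gIC50 is growth midway between untreated and time zero, from a 4-parameter fit.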

CAL-27 = assay: Antiproliferative activity against human CAL-27 cells assessed as cell growth inhibition incubated for 10 days; format: functional; settings: CAL-27, 240 h, time 10 day; procedure, shortened: as §2
[3] = Antiproliferative activity against human C32TG cells assessed as cell growth inhibition incubated for 10 days; format: functional; settings: 240 h, time 10 day; procedure, shortened: as §2
[4] = Antiproliferative activity against human MT-3 cells assessed as cell growth inhibition incubated for 10 days; format: functional; settings: MT-3, 240 h, time 10 day
SW837 = assay: Antiproliferative activity against human SW837 cells assessed as cell growth inhibition incubated for 10 days; format: functional; settings: SW837, 240 h, time 10 day
BJAB = assay: Antiproliferative activity against human BJAB cells assessed as cell growth inhibition incubated for 6 days by celltiter-glo assay; format: functional; settings: 144 h, time 6 day
[5] = Antiproliferative activity against human OCUG-1 cells assessed as cell growth inhibition incubated for 10 days; format: functional; settings: OCUG-1, 240 h, time 10 day
SK-N-DZ = assay: Antiproliferative activity against human SK-N-DZ cells assessed as cell growth inhibition incubated for 10 days; format: functional; settings: 240 h, time 10 day
PANC-1 = assay: Antiproliferative activity against human PANC-1 cells assessed as cell growth inhibition incubated for 10 days; format: functional; settings: PANC-1, 240 h, time 10 day
LS174T = assay: Antiproliferative activity against human LS174T cells assessed as cell growth inhibition incubated for 10 days; format: functional; settings: 240 h, time 10 day
MeWo = assay: Antiproliferative activity against human MeWo cells assessed as cell growth inhibition incubated for 10 days; format: functional; settings: 240 h, time 10 day
HuCCT-1 = assay: Antiproliferative activity against human HuCCT-1 cells assessed as cell growth inhibition incubated for 10 days; format: functional; settings: HuCCT-1, 240 h, time 10 day; procedure, shortened: as §1
JAR = assay: Antiproliferative activity against human JAR cells assessed as cell growth inhibition incubated for 10 days; format: functional; settings: 240 h, time 10 day; procedure, shortened: as §3
MC-IXC = assay: Antiproliferative activity against human MC-IXC cells assessed as cell growth inhibition incubated for 10 days; format: functional; settings: 240 h, time 10 day
A 172 = assay: Antiproliferative activity against human A-172 cells assessed as cell growth inhibition incubated for 10 days; format: functional; settings: A 172, 240 h, time 10 day; procedure, shortened: as §2
RKO = assay: Antiproliferative activity against human RKO cells assessed as cell growth inhibition incubated for 10 days; format: functional; settings: 240 h, time 10 day
SJRH30 = assay: Antiproliferative activity against human SJRH30 cells assessed as cell growth inhibition incubated for 10 days; format: functional; settings: SJRH30, 240 h, time 10 day
CHP-212 = assay: Antiproliferative activity against human CHP-212 cells assessed as cell growth inhibition incubated for 10 days; format: functional; settings: CHP-212, 240 h, time 10 day; procedure, shortened: as §2
[6] = target: Protein arginine N-methyltransferase 5 (Homo sapiens) (UniProt O14744); assay: Inhibition of PRMT5 in human Z138 cells assessed as effect on KHSRP level by measuring fold change by LC-MS/MS analysis relative to control; format: cell-based
Chain of Protein arginine N-methyltransferase 5 (Homo sapiens) (O14744 whole entry): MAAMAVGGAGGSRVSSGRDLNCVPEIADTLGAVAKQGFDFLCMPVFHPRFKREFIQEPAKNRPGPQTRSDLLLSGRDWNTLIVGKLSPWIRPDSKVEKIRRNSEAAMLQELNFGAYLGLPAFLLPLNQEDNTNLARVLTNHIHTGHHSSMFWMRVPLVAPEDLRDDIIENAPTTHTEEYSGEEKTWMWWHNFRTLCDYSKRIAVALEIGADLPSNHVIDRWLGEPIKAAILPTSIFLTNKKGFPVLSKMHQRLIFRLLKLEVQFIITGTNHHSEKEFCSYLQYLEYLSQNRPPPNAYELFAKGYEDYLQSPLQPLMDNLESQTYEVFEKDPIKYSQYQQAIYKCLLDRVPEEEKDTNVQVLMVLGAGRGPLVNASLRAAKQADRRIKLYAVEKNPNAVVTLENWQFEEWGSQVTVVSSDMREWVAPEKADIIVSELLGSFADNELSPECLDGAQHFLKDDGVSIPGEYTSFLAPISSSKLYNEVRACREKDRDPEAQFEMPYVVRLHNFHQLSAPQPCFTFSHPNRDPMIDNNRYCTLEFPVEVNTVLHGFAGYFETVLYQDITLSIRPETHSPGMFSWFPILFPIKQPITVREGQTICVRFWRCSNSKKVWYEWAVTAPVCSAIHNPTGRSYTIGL

DBTRG-05MG = assay: Antiproliferative activity against human DBTRG-05MG cells assessed as cell growth inhibition incubated for 10 days; format: functional; settings: 240 h, time 10 day; procedure, shortened: as §4
[7] = target: Protein arginine N-methyltransferase 5 (Homo sapiens) (UniProt O14744); assay: Inhibition of PRMT5 in human Z138 cells assessed as effect on hnRNP level by measuring fold change by LC-MS/MS analysis relative to control; format: cell-based

CC(=O)N1CCC(Nc2cc(C(=O)NC[C@H](O)CN3CCc4ccccc4C3)ncn2)CC1 [PEMRAMETOSTAT]
Activity (Z-138 [1]): Active
Activity (MCF7): Active
Activity (JVM-2): Active
Activity (Rec1): inactive
Activity (Z-138 [2]): inactive

O=C(NC[C@H](O)CN1CCc2ccccc2C1)c1ccnc(NC2CCC2)c1
GI50 (Hs746T): 171 nM
GI50 (NCI-H520): 15.6 nM
GI50 (ARH-77): 44.4 nM
GI50 (639-V): 342 nM
GI50 (K562): 146 nM
GI50 (DU-145): 151 nM
GI50 (CAL-27): 103 nM
GI50 [3]: 103 nM
GI50 [4]: 46.4 nM
GI50 (SW837): 102 nM
GI50 (BJAB): 3100 nM
GI50 [5]: 379 nM
GI50 (SK-N-DZ): 257 nM
GI50 (PANC-1): 165 nM
GI50 (LS174T): 170 nM
GI50 (MeWo): 249 nM
GI50 (HuCCT-1): 225 nM
GI50 (JAR): 485 nM
GI50 (MC-IXC): 615 nM
GI50 (A 172): 29.6 nM
GI50 (RKO): 772 nM
GI50 (SJRH30): 472 nM
GI50 (CHP-212): 24 nM
fold change (FC) [6]: -7.8
GI50 (DBTRG-05MG): 156 nM
fold change (FC) [7]: -5.3
